Bioassay records: PubChem BioAssay, Sanford-Burnham Center for Chemical Genomics
In the library only some 2.3% were active in any assay of this set; here they are far more common.
LMPTP inh – LMPTP (human) inhibition; 360,000 compounds, 0.22% hits; P24666; inhibition, % at 20 µM; recombinant LMPTP-A, OMFP fluorogenic substrate, fluorescence intensity;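 active means compounds that cut the enzyme signal by at least half of the control window in the single-dose screen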
Target sequence (P24666 whole entry, looked up): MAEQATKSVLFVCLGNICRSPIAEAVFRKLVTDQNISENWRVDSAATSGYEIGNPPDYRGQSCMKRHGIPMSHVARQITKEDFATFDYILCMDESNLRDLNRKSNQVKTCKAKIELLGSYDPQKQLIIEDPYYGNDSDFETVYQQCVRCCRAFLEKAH
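Test system: LMPTP-A phosphatase enzyme; input: 0.625 nM LMPTP-A final; reagent: OMFP substrate, 400 µM final; compound dosing: 20 µM single dose, 3% DMSO; incubation: 50 min dark incubation at room temperature; measured by: endpoint fluorescence intensity from OMFP dephosphorylation; measure: % inhibition relative to no-enzyme and uninhibited control wells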
DNMT1 block – blocks human DNA methyltransferase DNMT1 | 360,000 compounds, 0.83% hits | P26358 | inhibition (reported as % activation of signal), % at 10 µM | DNMT1 molecular beacon, Hinp1I cleavage, fluorescence; in the data active means inhibition above about 50%
SUMO1 PPI mod – alters human SUMO1 binding to SIM partners; P63165; SUMO1 binding to a labelled peptide, TR-FRET, 1 h; inhibition, % at 20 µM; 360,000 compounds, 0.33% hits; in the data active means inhibition above about 37%
Target sequence (P63165 whole entry, looked up): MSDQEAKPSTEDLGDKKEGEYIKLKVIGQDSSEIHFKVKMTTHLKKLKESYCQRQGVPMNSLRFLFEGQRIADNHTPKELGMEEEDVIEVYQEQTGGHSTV
STEP block – blocks human striatal-enriched tyrosine phosphatase; P54829; 360,000 compounds, 0.25% hits; inhibition, % at 20 µM; recombinant STEP, OMFP fluorogenic substrate, fluorescence;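 active means inhibition at 20 µM, scaled per plate between control wells, above about 37%, limit read from the data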
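System: STEP (striatal-enriched tyrosine phosphatase) enzyme, cell-free; medium: Bis-Tris pH 6.0 buffer with DTT, detergent; dosing: 20 µM, 1% DMSO; times: reaction 20 min, ambient temperature; detection: fluorescence, 480/540 nm; read-out basis: normalized % inhibition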
Scp-1 inhibitor – inhibitors of human Scp-1 phosphatase. Q9GZU7. Recombinant Scp1, phosphopeptide, malachite green phosphate absorbance. inhibition, % at 20 µM. 340,000 compounds, 0.88% hits. AID 493091;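 active means inhibition above about 50% at 20 µM, limit read from the data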
Target sequence (Q9GZU7 76-261 limits assumed): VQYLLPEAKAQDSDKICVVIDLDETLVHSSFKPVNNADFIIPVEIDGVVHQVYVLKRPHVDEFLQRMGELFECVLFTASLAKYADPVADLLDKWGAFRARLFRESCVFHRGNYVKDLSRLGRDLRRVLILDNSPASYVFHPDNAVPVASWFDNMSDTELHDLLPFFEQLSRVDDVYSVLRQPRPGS
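assay system = SCP-1 phosphatase catalytic domain, residues 76-261 | buffer or medium = 50 mM Tris acetate pH 5.5, 0.005% Tween-20, 10 mM MgCl2 | incubation = enzyme reaction 45 min at room temperature, colour 5 min, stabilisation 30 min | signal = Phosphate-binding colour reagent, absorbance read at 630 nm | measure = % inhibition at 20 µM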
Rpn11 inh – Rpn11 (human) deubiquitinase inhibition | O00487 | human 26S proteasome, Ub4-pepOG fluorescence polarization; 20S core pre-blocked with epoxomicin | inhibition, % at 20 µM | 360,000 compounds, 0.59% hits | AID 588493;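 active means inhibition at 20 µM, scaled to each plate's controls, above about 33%, limit read from the data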
Scp1 confirm – confirmation of human Scp-1 phosphatase inhibitors; shares compounds with Scp-1 inhibitor; recombinant SCP-1 catalytic domain, phosphate release, malachite green absorbance; AID 540281; 2,500 compounds, 61% hits; inhibition, % at 20 µM
Scp-1 MG ctr – counter-screen for Scp-1 inhibitors: colorimetric interference; shares compounds with Scp-1 inhibitor; Colorimetric interference counterscreen, malachite green absorbance 630 nm; apparent inhibition (interference), % at 20 µM; 2,500 tested, under 10 active; AID 540313;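 further: compounds added after enzyme reaction finished so only phosphate colour detection is probed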
Scp1 DSF – validation of human Scp-1 inhibitors by thermal shift binding; shares compounds with Scp-1 inhibitor; Recombinant SCP1, Sypro Orange thermal shift Tm; 1,500 compounds, 25% hits; thermal shift relative to vanadate control, % at 40 µM;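 active means substances whose mean melting-temperature shift, as a percentage of the reference inhibitor's shift, reaches about 5.3%, limit read from the data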
Of the large screens only hits and unclear results are named; the others gave an inactive call (follow-up assays come after a bar, where shown).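 How the source made its calls, unless noted: active means inhibition of at least 30% at 20 µM; inactive means the rest.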

Cc1ccc(C(=O)OCC(=O)NCc2cccs2)cc1S(=O)(=O)N1CCOCC1	none
O=C(Nc1ccc(S(=O)(=O)NC2=NCCCCC2)cc1)c1cccc(S(=O)(=O)N2CCOCC2)c1	LMPTP inh 57, Scp-1 inhibitor 50 | Scp1 confirm inactive | Scp-1 MG ctr inactive
Cc1ccc(CNC(=O)c2ccc3c(=O)c(O)c(-c4ccc(C)cc4)[nH]c3c2)cc1	Scp-1 inhibitor 56 | Scp1 confirm 51 | Scp-1 MG ctr inactive | Scp1 DSF inactive
CC(/C=C/c1ccco1)=N\NC(=O)c1cc(C)[nH]n1	Scp-1 inhibitor 52.5 | Scp1 confirm inactive | Scp-1 MG ctr inactive
O=C(O)c1ccc(S(=O)(=O)c2ccccc2)cc1	none
Cc1ccc(C(=O)OCc2nc3ccsc3c(=O)[nH]2)o1	none
NC(=O)c1c(NC(=O)c2ccc(S(=O)(=O)N3CCOCC3)cc2)sc2c1CCCCC2	none
CCC1N=C(SC)NC(C)=C1C(=O)c1ccccc1 (configuration not stated)	Scp-1 inhibitor 96 | Scp1 confirm inactive | Scp-1 MG ctr inactive
Cc1cccc(C)c1NC(=O)CN(C)C(=O)c1ccc2nc[nH]c2c1	Scp-1 inhibitor 50 | Scp1 confirm 55 | Scp-1 MG ctr inactive | Scp1 DSF inactive
Cc1nn(-c2ccccc2)c(C)c1/C=C/C(=O)OCC(=O)Nc1ccc(S(N)(=O)=O)cc1	none
CCc1c(-c2ccccc2)nc2sc3c(c2c1N)CCCC3	none
CC(=O)Nc1ccc(-n2nnnc2SCC(=O)Nc2cccc(NC(=O)c3ccco3)c2)cc1	Scp-1 inhibitor 55 | Scp1 confirm 30 | Scp-1 MG ctr inactive | Scp1 DSF inactive
O=C(O)/C=C/C(=O)Nc1cccc2cccnc12	none
COc1ccc(CNC(=O)C2CCCN(S(=O)(=O)N3CCC(C)CC3)C2)c(OC)c1 (configuration not stated)	Scp-1 inhibitor 69 | Scp1 confirm inactive | Scp-1 MG ctr inactive
CN(C)c1ccc(/C=C2\Oc3ccc(C#Cc4cccc(N)c4)cc3C2=O)cc1	none (not shown: Rpn11 inh)
CN(C(=O)CCN1C(=O)/C(=C/c2ccccc2)SC1=S)C1CCS(=O)(=O)C1 (configuration not stated)	SUMO1 PPI mod 80, Scp-1 inhibitor 76 | Scp1 confirm inactive | Scp-1 MG ctr inactive
CCOC(=O)c1cc(C)sc1/N=C/C1C(=O)CC(C)(C)CC1=O	none
CCOC(=O)c1ccc(N2C(=O)c3n[nH]c(C)c3C2c2ccc(OC)c(OC)c2)cc1 (configuration not stated)	Scp-1 inhibitor 57.5 | Scp1 confirm inactive | Scp-1 MG ctr inactive
Cc1cnc(C(=O)OCc2nc3ccsc3c(=O)[nH]2)cn1	Scp-1 inhibitor 65.5 | Scp1 confirm 64.2 | Scp-1 MG ctr inactive | Scp1 DSF 11.0
O=C(N/N=C/c1ccsc1)c1cc2ccccc2o1	none
CCCCOc1ccc(CNC(=O)NS(=O)(=O)c2ccc(OCC(C)C)cc2)cc1	Scp-1 inhibitor 52 | Scp1 confirm 39 | Scp-1 MG ctr inactive | Scp1 DSF inactive
COc1ccc(/C=C2/SC(=S)N(NS(=O)(=O)c3ccccc3)C2=O)cc1	none
COc1ccc2c(c1)c(=O)oc1c(C)c(OCc3ccc(C(=O)O)cc3)ccc12	LMPTP inh 57.8, SUMO1 PPI mod 44.8, STEP block 41.2, Scp-1 inhibitor 92.7 | Scp1 confirm 58.4 | Scp-1 MG ctr inactive | Scp1 DSF inactive
CN(C)S(=O)(=O)c1ccc(Cl)c(NC(=O)COC(=O)/C=C/c2ccco2)c1	Scp-1 inhibitor 69.3 | Scp1 confirm 45.5 | Scp-1 MG ctr inactive | Scp1 DSF inactive
